{"data": "Experimental data from different studies", "KIT D816H": "Mast/stem cell growth factor receptor Kit (KIT, Homo sapiens, UniProt P10721, D816H)", "KIT D816V": "Mast/stem cell growth factor receptor Kit (KIT, Homo sapiens, UniProt P10721, D816V)"}
{"Compound": "Cn1nc(C(F)(F)F)cc1-c1cnc(N2CCc3cc(S(=O)(=O)Nc4c(F)cc(Cl)cc4F)cc(N4CCCC4=O)c32)nc1", "target": "KIT D816H", "test": "cell-free assay, competition with immobilised ligand", "setting": "1 µM", "quantity": "remaining binding", "value": "77%"}
{"Compound": "N[C@@H]1CCN(c2nccc(-c3cnn4ncccc34)n2)C1", "target": "Mast/stem cell growth factor receptor Kit, autoinhibited (KIT, Homo sapiens, UniProt P10721)", "test": "binding", "setting": "1 µM", "quantity": "remaining binding", "value": "80%"}
{"Compound": "COc1ccc2c(O[C@@H]3C[C@H]4C(=O)N[C@]5(C(=O)O)CC5/C=C\\CCCCC[C@H](NC(=O)OC5CCCC5)C(=O)N4C3)cc(-c3csc(NC(=O)C(C)C)n3)nc2c1C (stereo partly drawn)", "target": "Mast/stem cell growth factor receptor Kit (KIT, Homo sapiens, UniProt P10721, V559D/V654A)", "test": "cell-free assay, competition with immobilised ligand", "setting": "1 µM", "quantity": "remaining binding", "value": "74%"}
{"Compound": "CN(C)c1nccc(-c2cnn3ncccc23)n1", "target": "Mast/stem cell growth factor receptor Kit (KIT, Homo sapiens, UniProt P10721)", "test": "binding", "setting": "1 µM", "quantity": "remaining binding", "value": "100%"}
{"Compound": "Cc1ccc(C(=O)NCc2ccsc2)cc1C#Cc1cn(C(C)C)c2ncnc(N)c12", "target": "KIT D816H", "test": "enzyme activity, inhibitor", "setting": "1 µM", "quantity": "activity vs control", "value": "11%"}
{"Compound": "Nc1ncnc2occ(-c3ccc(NC(=O)Nc4cc(C(F)(F)F)ccc4F)cc3)c12", "target": "Mast/stem cell growth factor receptor Kit (KIT, Homo sapiens, UniProt P10721, A829P)", "test": "cell-free assay, inhibitor", "setting": "20 µM", "quantity": "remaining signal", "value": "3.7%"}
{"Compound": "CC/C(=N\\NC(=O)NCc1cccc(O)c1)c1ccc(O)c(C)c1O", "target": "Mast/stem cell growth factor receptor Kit (KIT, Homo sapiens, UniProt P10721, V560G)", "test": "enzyme activity, inhibitor", "setting": "0.1 µM", "quantity": "inhibition", "value": "0.1%"}
{"Compound": "O=C(O)[C@H]1[C@H](Cn2nnc3ccccc3c2=O)CC[C@@H]1C(=O)c1ccc(OCCC2CCOCC2)cc1", "target": "KIT D816V", "test": "cell-free assay, competition with immobilised ligand", "setting": "1 µM", "quantity": "remaining binding", "value": "97%"}
{"Compound": "Cc1cc(NC(=O)c2cccc3cc(-c4cccc5[nH]nc(N)c45)ccc23)ccc1F", "target": "KIT D816V", "test": "enzyme activity, inhibitor", "setting": "0.1 µM", "quantity": "activity vs control", "value": "107%"}
